Laboratory results published in ChEMBL document CHEMBL5303300, “EUbOPEN Chemogenomics Library - Multiplex” (2023).
Several values for one entry are separate records, joined by “and”; a condition that tells them apart may be missing. Identical values can stand only once.

Test system: U2OS
Experiment: Multiplex assay against U2OS
Type: toxicity, cell-based
Conditions: human, number of replicates 2
In short: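 Cells were classed with CellPathfinder machine-learning gating, first as Hoechst high-intensity objects or normal cells, then (normal cells) as healthy, pyknosed or fragmented nuclei, and finally (pyknosed cells) as mitotic or apoptotic. Staining of live cells at seeding used Hoechst33342, BioTracker Green Microtubule Cytoskeleton Dye, MitoTracker Red and Annexin V Alexa Fluor 680, with imaging on a CQ1 microscope at 37°C and 5% CO2 after compound addition. Tubulin, mitochondrial-mass and membrane-permeability phenotypes are per cents of healthy-nucleus cells.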

[1] = 12 h, 1 µM, compound concentration 1 uM
[2] = 12 h, 10 µM, compound concentration 10 uM
[3] = 24 h, 1 µM, compound concentration 1 uM
[4] = 24 h, 10 µM, compound concentration 10 uM
[5] = 48 h, 1 µM, compound concentration 1 uM
[6] = 48 h, 10 µM, compound concentration 10 uM

## COc1ccccc1-c1cc(Nc2cccc(CS(N)(=O)=O)c2)ncn1
[1]
  Population Apoptotic (%): 75% and 86%
  Population Fragmented Nuclei (%): 13% and 5%
  Population Healthy Nuclei (%): 75% and 84%
  Population Hoechst High Intensity Objects (%): 0%
  Population Membrane Permeable-Phenotype (%): 7% and 3%
  Population Mitochondria Different-Phenotype (%): 0% and 1%
  Population Mitotic Cells (%): 25% and 13%
  Population Normal (%): 100%
  Population Pyknosed Nuclei (%): 11% and 10%
  Population Tubulin-Different-Phenotype (%): 62% and 80%
[2]
  Population Apoptotic (%): 63% and 66%
  Population Healthy Nuclei (%): 82% and 50%
  Population Hoechst High Intensity Objects (%): 0%
  Population Mitochondria Different-Phenotype (%): 1% and 0%
  Population Mitotic Cells (%): 36% and 33%
  Population Normal (%): 100%
  Population Pyknosed Nuclei (%): 12% and 13%
  Population Tubulin-Different-Phenotype (%): 72% and 34%
[3]
  Population Apoptotic (%): 80% and 86%
  Population Healthy Nuclei (%): 70% and 88%
  Population Hoechst High Intensity Objects (%): 0%
  Population Membrane Permeable-Phenotype (%): 2% and 1%
  Population Mitochondria Different-Phenotype (%): 2% and 0%
  Population Mitotic Cells (%): 20% and 13%
  Population Normal (%): 100%
  Population Pyknosed Nuclei (%): 8% and 7%
  Population Tubulin-Different-Phenotype (%): 51% and 77%
[4]
  Population Apoptotic (%): 80%
  Population Healthy Nuclei (%): 79% and 62%
  Population Hoechst High Intensity Objects (%): 0%
  Population Mitochondria Different-Phenotype (%): 1% and 11%
  Population Mitotic Cells (%): 19% and 20%
  Population Normal (%): 100%
  Population Pyknosed Nuclei (%): 16% and 18%
  Population Tubulin-Different-Phenotype (%): 76% and 50%
[5]
  Population Apoptotic (%): 75% and 83%
  Population Fragmented Nuclei (%): 13% and 4%
  Population Healthy Nuclei (%): 77% and 88%
  Population Hoechst High Intensity Objects (%): 0%
  Population Membrane Permeable-Phenotype (%): 8% and 1%
  Population Mitochondria Different-Phenotype (%): 0%
  Population Mitotic Cells (%): 25% and 16%
  Population Normal (%): 100%
  Population Pyknosed Nuclei (%): 9% and 7%
  Population Tubulin-Different-Phenotype (%): 75% and 78%
[6]
  Population Apoptotic (%): 66% and 77%
  Population Fragmented Nuclei (%): 18% and 7%
  Population Healthy Nuclei (%): 60% and 73%
  Population Hoechst High Intensity Objects (%): 0%
  Population Membrane Permeable-Phenotype (%): 8% and 6%
  Population Mitochondria Different-Phenotype (%): 6% and 3%
  Population Mitotic Cells (%): 33% and 22%
  Population Normal (%): 100%
  Population Pyknosed Nuclei (%): 20% and 18%
  Population Tubulin-Different-Phenotype (%): 55% and 73%

## CC(C)(C)c1cnc(CSc2cnc(NC(=O)C3CCNCC3)s2)o1 [BMS-387032]
[1]
  Population Apoptotic (%): 83% and 88%
  Population Healthy Nuclei (%): 60% and 73%
  Population Hoechst High Intensity Objects (%): 1% and 0%
  Population Membrane Permeable-Phenotype (%): 8% and 3%
  Population Mitochondria Different-Phenotype (%): 2% and 4%
  Population Mitotic Cells (%): 16% and 12%
  Population Normal (%): 98% and 100%
  Population Pyknosed Nuclei (%): 10% and 19%
  Population Tubulin-Different-Phenotype (%): 80% and 82%
  Total Cell Count: 61 and 128
[2]
  Population Apoptotic (%): 85% and 65%
  Population Healthy Nuclei (%): 32% and 71%
  Population Hoechst High Intensity Objects (%): 0% and 1%
  Population Mitochondria Different-Phenotype (%): 7% and 11%
  Population Mitotic Cells (%): 14% and 35%
  Population Normal (%): 100% and 98%
  Population Pyknosed Nuclei (%): 17% and 22%
[3]
  Population Apoptotic (%): 66% and 94%
  Population Fragmented Nuclei (%): 22% and 9%
  Population Healthy Nuclei (%): 62% and 69%
  Population Hoechst High Intensity Objects (%): 1% and 0%
  Population Membrane Permeable-Phenotype (%): 8% and 1%
  Population Mitochondria Different-Phenotype (%): 5%
  Population Normal (%): 98% and 100%
  Population Pyknosed Nuclei (%): 15% and 21%
  Population Tubulin-Different-Phenotype (%): 75% and 77%
  Total Cell Count: 60 and 163
[4]
  Population Apoptotic (%): 87% and 78%
  Population Healthy Nuclei (%): 32% and 41%
  Population Hoechst High Intensity Objects (%): 0%
  Population Mitochondria Different-Phenotype (%): 21% and 25%
  Population Mitotic Cells (%): 12% and 21%
  Population Normal (%): 100% and 99%
  Population Pyknosed Nuclei (%): 18% and 46%
  Population Tubulin-Different-Phenotype (%): 57% and 52%
[5]
  Population Apoptotic (%): 68% and 93%
  Population Fragmented Nuclei (%): 23% and 8%
  Population Healthy Nuclei (%): 55% and 66%
  Population Hoechst High Intensity Objects (%): 0%
  Population Mitochondria Different-Phenotype (%): 6% and 5%
  Population Normal (%): 100%
  Population Pyknosed Nuclei (%): 21% and 25%
  Population Tubulin-Different-Phenotype (%): 89% and 80%
  Total Cell Count: 89 and 235
[6]
  Population Apoptotic (%): 84% and 94%
  Population Healthy Nuclei (%): 21% and 9%
  Population Hoechst High Intensity Objects (%): 0% and 4%
  Population Membrane Permeable-Phenotype (%): 80% and 41%
  Population Mitochondria Different-Phenotype (%): 40% and 52%
  Population Mitotic Cells (%): 15% and 5%
  Population Normal (%): 100% and 95%
  Population Pyknosed Nuclei (%): 27% and 75%
  Population Tubulin-Different-Phenotype (%): 50% and 76%

## CC(C)S(=O)(=O)c1ccccc1Nc1nc(N[C@@H]2CCCN(CCCCCCCNC(=O)COc3cccc4c3C(=O)N(C3CCC(=O)NC3=O)C4=O)C2)ncc1Cl (stereo partly specified)
[1]
  Population Apoptotic (%): 82% and 80%
  Population Fragmented Nuclei (%): 14% and 8%
  Population Healthy Nuclei (%): 43% and 61%
  Population Hoechst High Intensity Objects (%): 0% and 1%
  Population Membrane Permeable-Phenotype (%): 5%
  Population Mitochondria Different-Phenotype (%): 5% and 6%
  Population Mitotic Cells (%): 17% and 19%
  Population Normal (%): 100% and 98%
  Population Pyknosed Nuclei (%): 41% and 30%
  Population Tubulin-Different-Phenotype (%): 66% and 62%
[2]
  Population Apoptotic (%): 85% and 81%
  Population Fragmented Nuclei (%): 11% and 7%
  Population Healthy Nuclei (%): 38% and 61%
  Population Hoechst High Intensity Objects (%): 0% and 5%
  Population Membrane Permeable-Phenotype (%): 81% and 57%
  Population Mitochondria Different-Phenotype (%): 62% and 55%
  Population Mitotic Cells (%): 14% and 18%
  Population Normal (%): 100% and 94%
  Population Pyknosed Nuclei (%): 50% and 31%
  Population Tubulin-Different-Phenotype (%): 100% and 96%
[3]
  Population Apoptotic (%): 83% and 87%
  Population Fragmented Nuclei (%): 24% and 14%
  Population Healthy Nuclei (%): 22% and 41%
  Population Hoechst High Intensity Objects (%): 0% and 2%
  Population Membrane Permeable-Phenotype (%): 0% and 5%
  Population Mitochondria Different-Phenotype (%): 0% and 6%
  Population Mitotic Cells (%): 16% and 12%
  Population Normal (%): 100% and 97%
  Population Pyknosed Nuclei (%): 53% and 44%
  Population Tubulin-Different-Phenotype (%): 70% and 87%
[4]
  Population Apoptotic (%): 93% and 89%
  Population Fragmented Nuclei (%): 21% and 10%
  Population Healthy Nuclei (%): 19% and 31%
  Population Hoechst High Intensity Objects (%): 0% and 8%
  Population Membrane Permeable-Phenotype (%): 0% and 25%
  Population Mitotic Cells (%): 6% and 10%
  Population Normal (%): 100% and 91%
  Population Pyknosed Nuclei (%): 59% and 58%
  Population Tubulin-Different-Phenotype (%): 40% and 55%
[5]
  Population Apoptotic (%): 96% and 95%
  Population Healthy Nuclei (%): 22% and 28%
  Population Hoechst High Intensity Objects (%): 2% and 3%
  Population Mitotic Cells (%): 3% and 4%
  Population Normal (%): 97% and 96%
  Population Pyknosed Nuclei (%): 54% and 63%
  Population Tubulin-Different-Phenotype (%): 90% and 85%
[6]
  Population Apoptotic (%): 90% and 97%
  Population Fragmented Nuclei (%): 8% and 22%
  Population Healthy Nuclei (%): 12% and 0%
  Population Hoechst High Intensity Objects (%): 9% and 2%
  Population Mitotic Cells (%): 9% and 2%
  Population Normal (%): 90% and 97%
  Population Pyknosed Nuclei (%): 79% and 77%
